Columns and labels:
Format in all cases: cell-based
[1] = molecular target: T1, Adenosine receptor A1 (Homo sapiens, UniProt P30542); experiment: Displacement of [3H]R-PIA from human adenosine A1 receptor transfected in CHO cells
T1 sequence (P30542 whole entry): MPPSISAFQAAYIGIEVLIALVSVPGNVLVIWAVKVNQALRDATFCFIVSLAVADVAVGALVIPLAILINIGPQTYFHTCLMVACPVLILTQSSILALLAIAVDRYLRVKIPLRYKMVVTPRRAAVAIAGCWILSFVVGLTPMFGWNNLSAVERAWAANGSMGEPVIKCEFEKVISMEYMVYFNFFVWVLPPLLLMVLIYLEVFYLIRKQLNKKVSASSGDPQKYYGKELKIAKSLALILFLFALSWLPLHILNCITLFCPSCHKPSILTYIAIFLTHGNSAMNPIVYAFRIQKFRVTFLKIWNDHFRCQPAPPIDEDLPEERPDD
How it was run: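 Membranes (40 µg/tube) from CHO cells stably expressing human A1 receptor were incubated with 2 nM [3H]R-PIA at 25 °C for 60 min in 50 mM Tris·HCl pH 7.4 containing 10 mM MgCl2. Nonspecific binding defined with 10 µM CPA. Terminated by filtration through GF/B filters.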

[2] = molecular target: T2, Adenosine receptor A2a (Homo sapiens, UniProt P29274); experiment: Displacement of [3H]CGS-21680 from human adenosine A2A receptor transfected in HEK293 cells
How it was run: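 Membranes (20 µg/tube) from HEK-293 cells stably expressing human A2A receptor, incubated with 15 nM [3H]CGS21680 at 25 °C for 60 min in 50 mM Tris·HCl pH 7.4 with 10 mM MgCl2. Nonspecific binding defined with 10 µM NECA. Terminated by filtration through GF/B filters.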

[3] = molecular target: T3, Adenosine receptor A3 (Homo sapiens, UniProt P0DMS8); experiment: Displacement of [125I]AB-MECA from human adenosine A3 receptor transfected in CHO cells
T3 sequence (P0DMS8 whole entry): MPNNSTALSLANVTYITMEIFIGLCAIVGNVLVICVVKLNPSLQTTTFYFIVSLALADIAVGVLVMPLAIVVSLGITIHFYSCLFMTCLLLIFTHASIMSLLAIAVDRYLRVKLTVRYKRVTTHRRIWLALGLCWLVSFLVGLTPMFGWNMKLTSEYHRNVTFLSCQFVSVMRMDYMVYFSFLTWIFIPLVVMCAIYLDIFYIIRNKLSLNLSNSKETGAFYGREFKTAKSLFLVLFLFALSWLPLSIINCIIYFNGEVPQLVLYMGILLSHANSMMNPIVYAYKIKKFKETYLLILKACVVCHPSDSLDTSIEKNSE

[4] = molecular target: T4, Adenosine receptor A1 (Homo sapiens) (UniProt P30542); experiment: Inhibition of [3H]R-PIA binding to human adenosine A1 receptor transfected in CHO cells at 10 uM
T4 sequence (whole entry): T1 sequence (P30542 whole entry)

[5] = molecular target: T2, Adenosine receptor A2a; experiment: Inhibition of [3H]CGS-21680 binding to human adenosine A2A receptor transfected in HEK293 cells at 10 uM

T2 sequence (P29274 whole entry): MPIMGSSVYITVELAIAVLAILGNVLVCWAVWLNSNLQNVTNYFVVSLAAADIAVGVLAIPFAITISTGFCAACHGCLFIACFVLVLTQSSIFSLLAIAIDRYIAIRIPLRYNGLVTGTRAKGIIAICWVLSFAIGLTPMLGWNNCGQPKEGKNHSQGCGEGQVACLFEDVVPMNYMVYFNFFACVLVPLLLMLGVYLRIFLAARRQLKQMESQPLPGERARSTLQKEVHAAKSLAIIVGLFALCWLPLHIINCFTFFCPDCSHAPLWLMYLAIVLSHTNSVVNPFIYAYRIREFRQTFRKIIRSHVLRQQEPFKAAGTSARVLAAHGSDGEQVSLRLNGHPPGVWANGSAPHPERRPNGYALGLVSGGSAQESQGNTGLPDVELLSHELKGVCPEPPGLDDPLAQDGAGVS

Structure (SMILES) | Ki [1] [nM] | Ki [2] [nM] | Ki [3] [nM] | inhibition [4] [%] | inhibition [5] [%]
Cc1ccccc1CNc1nc(Cl)nc2c1ncn2[C@@H]1S[C@H](C(=O)NCC2CC2)[C@@H](O)[C@H]1O | 1980 | 3890 | 29.7 | – | –
CCNC(=O)[C@H]1S[C@@H](n2cnc3c(NC4CC4)nc(Cl)nc32)[C@H](O)[C@@H]1O | 3.2 | 604 | 0.67 | – | –
CNc1nc(Cl)nc2c1ncn2[C@@H]1S[C@H](C(=O)N2CCC(Cc3ccccc3)CC2)[C@@H](O)[C@H]1O | – | – | 3500 | 10 | 6
CCNC(=O)[C@H]1S[C@@H](n2cnc3c(NCc4cccc(I)c4)nc(Cl)nc32)[C@H](O)[C@@H]1O | 144 | 292 | 0.89 | – | –
Cc1ccccc1CNc1nc(Cl)nc2c1ncn2[C@@H]1S[C@H](C(=O)N(C)C)[C@@H](O)[C@H]1O | – | – | 632 | 0 | 22.5
CNC(=O)[C@H]1S[C@@H](n2cnc3c(NC4CC4)nc(Cl)nc32)[C@H](O)[C@@H]1O | 37.3 | 4890 | 2.24 | – | –
O=C(NCCc1ccccc1)[C@H]1S[C@@H](n2cnc3c(NCc4cccc(I)c4)nc(Cl)nc32)[C@H](O)[C@@H]1O | – | – | 433 | 20 | 11
O=C([C@H]1S[C@@H](n2cnc3c(NCc4cccc(I)c4)nc(Cl)nc32)[C@H](O)[C@@H]1O)N1CCN(c2ccc(F)cc2)CC1 | – | – | 1440 | 24 | 12
CNc1nc(Cl)nc2c1ncn2[C@@H]1S[C@H](C(=O)NCCC(C)C)[C@@H](O)[C@H]1O | 4070 | – | 1.63 | – | 14
O=C(NCc1cccc(Cl)c1)[C@H]1S[C@@H](n2cnc3c(NCc4cccc(I)c4)nc(Cl)nc32)[C@H](O)[C@@H]1O | 1710 | – | 308 | – | 28
O=C([C@H]1S[C@@H](n2cnc3c(NC4CC4)nc(Cl)nc32)[C@H](O)[C@@H]1O)N1CCOCC1 | – | – | 4440 | 25 | 11
O=C([C@H]1S[C@@H](n2cnc3c(NCc4cccc(I)c4)nc(Cl)nc32)[C@H](O)[C@@H]1O)N1CCC(Cc2ccccc2)CC1 | – | – | 878 | 38 | 17
Cc1ccccc1CNc1nc(Cl)nc2c1ncn2[C@@H]1S[C@H](C(=O)N2CCC(Cc3ccccc3)CC2)[C@@H](O)[C@H]1O | – | – | 49200 | 26 | 15
CNc1nc(Cl)nc2c1ncn2[C@@H]1S[C@H](C(=O)NCCc2cccc(F)c2)[C@@H](O)[C@H]1O | – | – | 85.6 | 15 | 30
O=C(NC1CC1)[C@H]1S[C@@H](n2cnc3c(NCc4cccc(I)c4)nc(Cl)nc32)[C@H](O)[C@@H]1O | 92 | 326 | 2.96 | – | –
CCNC(=O)[C@H]1S[C@@H](n2cnc3c(NC4CCCC4)nc(Cl)nc32)[C@H](O)[C@@H]1O | 2 | 149 | – | – | –
CNC(=O)[C@H]1S[C@@H](n2cnc3c(NC4CCCC4)nc(Cl)nc32)[C@H](O)[C@@H]1O | 13.9 | 921 | 4.27 | – | –
CNc1nc(Cl)nc2c1ncn2[C@@H]1S[C@H](C(=O)N2CCOCC2)[C@@H](O)[C@H]1O | – | – | 3870 | 4 | 24
Cc1ccccc1CNc1nc(Cl)nc2c1ncn2[C@@H]1S[C@H](C(=O)NC2CC2)[C@@H](O)[C@H]1O | 76.7 | 202 | 27.8 | – | –

Structure (SMILES) | Ki [1] [nM] | Ki [2] [nM] | Ki [3] [nM] | inhibition [4] [%] | inhibition [5] [%]
CNc1nc(Cl)nc2c1ncn2[C@@H]1S[C@H](C(=O)N2CCN(c3ccc(F)cc3)CC2)[C@@H](O)[C@H]1O | – | – | 2700 | 28 | 34
O=C(NC1CCC1)[C@H]1S[C@@H](n2cnc3c(NCc4cccc(I)c4)nc(Cl)nc32)[C@H](O)[C@@H]1O | 126 | 549 | 18.2 | – | –
CC(C)CCNC(=O)[C@H]1S[C@@H](n2cnc3c(NCc4cccc(I)c4)nc(Cl)nc32)[C@H](O)[C@@H]1O | – | – | 41.9 | 31 | 31
O=C(NCC1CC1)[C@H]1S[C@@H](n2cnc3c(NCc4cccc(I)c4)nc(Cl)nc32)[C@H](O)[C@@H]1O | 1720 | 2220 | 3.64 | – | –
CNC(=O)[C@H]1S[C@@H](n2cnc3c(NC)nc(Cl)nc32)[C@H](O)[C@@H]1O | – | – | – | – | 20
CNc1nc(Cl)nc2c1ncn2[C@@H]1S[C@H](C(=O)NCCC(c2ccccc2)c2ccccc2)[C@@H](O)[C@H]1O | – | – | 415 | 20 | 15
O=C(NCCC(c1ccccc1)c1ccccc1)[C@H]1S[C@@H](n2cnc3c(NCc4cccc(I)c4)nc(Cl)nc32)[C@H](O)[C@@H]1O | – | – | 343 | 5 | 3
O=C(NC1CC1)[C@H]1S[C@@H](n2cnc3c(NC4CC4)nc(Cl)nc32)[C@H](O)[C@@H]1O | 4.6 | 325 | 5.56 | – | –
CNc1nc(Cl)nc2c1ncn2[C@@H]1S[C@H](C(=O)NCC2CC2)[C@@H](O)[C@H]1O | 638 | – | 1.1 | – | 44
Cc1ccccc1CNc1nc(Cl)nc2c1ncn2[C@@H]1S[C@H](C(=O)N2CCOCC2)[C@@H](O)[C@H]1O | – | – | 7670 | 4 | 17
CNc1nc(Cl)nc2c1ncn2[C@@H]1S[C@H](C(=O)N(C)C)[C@@H](O)[C@H]1O | – | – | 1500 | 10 | 12
CNC(=O)[C@H]1S[C@@H](n2cnc3c(NCc4ccccc4C)nc(Cl)nc32)[C@H](O)[C@@H]1O | 507 | 1320 | 2.18 | – | –
CNc1nc(Cl)nc2c1ncn2[C@@H]1S[C@H](C(=O)NC2CC2)[C@@H](O)[C@H]1O | 47.8 | 2770 | 2.82 | – | –
CCNC(=O)[C@H]1S[C@@H](n2cnc3c(NCc4ccccc4C)nc(Cl)nc32)[C@H](O)[C@@H]1O | 75.8 | 429 | 2.5 | – | –
O=C(NCc1cccc(C(F)(F)F)c1)[C@H]1S[C@@H](n2cnc3c(NCc4cccc(I)c4)nc(Cl)nc32)[C@H](O)[C@@H]1O | – | – | 354 | 0 | 11
CNc1nc(Cl)nc2c1ncn2[C@@H]1S[C@H](C(=O)NCc2cccc(F)c2)[C@@H](O)[C@H]1O | – | – | 17.4 | 67 | 41
O=C([C@H]1S[C@@H](n2cnc3c(NCc4cccc(I)c4)nc(Cl)nc32)[C@H](O)[C@@H]1O)N1CCOCC1 | – | – | 510 | 18 | 4
O=C([C@H]1S[C@@H](n2cnc3c(NC4CC4)nc(Cl)nc32)[C@H](O)[C@@H]1O)N1CCC(Cc2ccccc2)CC1 | – | – | 4020 | 32 | 33
